Several values for one entry are separate records, joined by “and”; a condition that tells them apart may be missing. Identical values can stand only once. Like-named read-outs stand apart in the source and are kept apart here.
Key:
WT hERG1 channels = WT hERG1 channels (Homo sapiens, UniProt Q12809); format: cell-based; conditions: for fold increase in Itest (isochronal, 4 s): 10 µM ICA, stated for WT and WT4 together
Summary of the method: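 Oocytes were injected with 10 ng cRNA for single WT subunits and recorded 1–3 d later by two-electrode voltage clamp. Bath (mM): 98 NaCl, 2 KCl, 1 CaCl2, 1 MgCl2, 5 HEPES, pH 7.6. Test compound was diluted from a 20 mM DMSO stock just before use. Itest was taken at the end of 4-s steps (−70 to 50 mV); tails at −70 mV were Boltzmann-fitted for V0.5act and z. Mean ± SEM, n = oocytes.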

WT4 hERG1 channels = WT4 hERG1 channels (Homo sapiens, UniProt Q12809); format: cell-based; conditions: for fold increase in Itest (isochronal, 4 s): 10 µM ICA, stated for WT and WT4 together
Summary of the method: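 WT4 tetramers (50 ng cRNA, 4–8 d) were studied by two-electrode voltage clamp in pH 7.6 bath, 2 mM KCl. Tests used 4-s steps, −70 to 50 mV, with tails at −70 mV and Boltzmann fits (V0.5act). Inactivation: 40 mV prepulse, then 5 s at 30 to −140 mV. Concentration-response of Itest at 20 mV or of Itail-max was fitted logistically (EC50, nH). Some Itail-Vret runs used 20 mM KCl bath.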

[1] = target: FL1/WT1/FL2 hERG1 channels (F557L) (Homo sapiens, UniProt Q12809, F557L); format: cell-based
Summary of the method: (§1)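 F557L/WT concatenated tetramers were expressed from 50 ng cRNA and recorded 4–8 d later by two-electrode voltage clamp in pH 7.6 HEPES bath, with and without test compound. V0.5act and z came from Boltzmann fits of tails at −70 mV after 4-s steps. Inactivation: 1 s at 40 mV, then 5 s at 30 to −140 mV, with Itail/(Vret−Erev) fitted. Fold increase in Itest at 20 mV over 1–30 µM was fitted logistically (EC50, nH).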

[2] = target: FL4 hERG1 channels (F557L) (Homo sapiens, UniProt Q12809, F557L); test: Two-electrode voltage clamp, concatenated tetramer FL4 in Xenopus oocytes; format: cell-based; conditions: 30 µM ICA, mean ± SEM
Summary of the method: as §1

[3] = Limit of solubility in extracellular solution; format: physicochemical; conditions: extracellular solution pH 7.6, diluted from 20-mM DMSO stock
[4] = target: FL1/WT1/FL1/WT1 hERG1 channels (F557L) (Homo sapiens, UniProt Q12809, F557L); format: cell-based; conditions: 30 µM ICA, mean ± SEM
Summary of the method: as §1

[5] = target: WT3/FL1 hERG1 channels (F557L) (Homo sapiens, UniProt Q12809, F557L); test: Two-electrode voltage clamp, concatenated tetramer WT3/FL1 in Xenopus oocytes; format: cell-based; conditions: 30 µM ICA, mean ± SEM
Summary of the method: as §1

[6] = target: FL2/WT2 hERG1 channels (F557L) (Homo sapiens, UniProt Q12809, F557L); test: Two-electrode voltage clamp, concatenated tetramer FL2/WT2 in Xenopus oocytes; format: cell-based; conditions: 30 µM ICA, mean ± SEM
Summary of the method: as §1

[7] = target: FL1/WT3 hERG1 channels (F557L) (Homo sapiens, UniProt Q12809, F557L); test: Two-electrode voltage clamp, concatenated tetramer FL1/WT3 in Xenopus oocytes; format: cell-based; conditions: 30 µM ICA
Summary of the method: as §1

[8] = target: LE4 hERG1 channels (L646E) (Homo sapiens, UniProt Q12809, L646E); test: Two-electrode voltage clamp, concatenated tetramer LE4 in Xenopus oocytes; format: cell-based; conditions: 10 µM PD, mean ± SEM
Summary of the method: (§2)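 Concatenated L646E/WT tetramers: 50 ng cRNA per oocyte, recorded 4–8 d later by two-electrode voltage clamp in pH 7.6 HEPES bath. Activation used 4-s steps, −70 to 50 mV, with Itail at −70 mV Boltzmann-fitted for V0.5act and z. Inactivation used 1 s at 40 mV, then 5 s at 30 to −140 mV; Itail/(Vret−Erev) was Boltzmann-fitted. Fold increase in Itail-max over 1–30 µM was fitted with a logistic equation (EC50, nH).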

[9] = target: LE1/WT1/LE2 hERG1 channels (L646E) (Homo sapiens, UniProt Q12809, L646E); format: cell-based; conditions: 10 µM PD, mean ± SEM
Summary of the method: as §2

[10] = target: WT3/LE1 hERG1 channels (L646E) (Homo sapiens, UniProt Q12809, L646E); test: Two-electrode voltage clamp, concatenated tetramer WT3/LE1 in Xenopus oocytes; format: cell-based
Summary of the method: as §2

[11] = target: LE2/WT2 hERG1 channels (L646E) (Homo sapiens, UniProt Q12809, L646E); test: Two-electrode voltage clamp, concatenated tetramer LE2/WT2 in Xenopus oocytes; format: cell-based; conditions: 10 µM PD, mean ± SEM
Summary of the method: as §2

[12] = target: LE1/WT1/LE1/WT1 hERG1 channels (L646E) (Homo sapiens, UniProt Q12809, L646E); format: cell-based; conditions: 10 µM PD, mean ± SEM
Summary of the method: as §2

[13] = target: LE1/WT3 hERG1 channels (L646E) (Homo sapiens, UniProt Q12809, L646E); test: Two-electrode voltage clamp, concatenated tetramer LE1/WT3 in Xenopus oocytes; format: cell-based
Summary of the method: as §2

O=C(Nc1ccc(Oc2ccccc2)cc1)c1cccc([N+](=O)[O-])c1 [ICA, 3-nitro-N-(4-phenoxyphenyl) benzamide]
fold increase in Itest (isochronal, 4 s) (WT hERG1 channels; at 20 mV): 20 fold
fold increase in Itest (isochronal, 4 s) (WT hERG1 channels; at −30 mV): 4 fold
fold increase in Itest (isochronal, 4 s) (WT4 hERG1 channels; at 20 mV): 20 fold
fold increase in Itest (isochronal, 4 s) (WT4 hERG1 channels; at −30 mV): 4 fold
effect on Itail at potentials more negative than −100 mV (WT4 hERG1 channels; 30 µM ICA, WT4, bath solution containing 20 mM KCl): did not cause an increase in Itail
V0.5inact (V0.5 for C-type inactivation) (WT4 hERG1 channels; 30 µM ICA, WT4, mean ± SEM): 57.8 ± 4.1 mV
z for inactivation (WT4 hERG1 channels; 30 µM ICA, WT4, mean ± SEM): 1.17 ± 0.05
nH (Hill coefficient) for increase in Itest at 20 mV (WT4 hERG1 channels; ICA, WT4): 1.7
increase in current at Vt of 20 mV, WT4 channels compared with FL1/WT1/FL2 channels (WT4 hERG1 channels; ICA, ratio WT4 vs FL1/WT1/FL2): ~13 fold
EC50 (WT4 hERG1 channels; read-out: EC50 for increase in Itest measured at 20 mV, ICA, WT4): 9.1 µM
V0.5act (half-point of channel activation) ([1]; 30 µM ICA, mean ± SEM): −19.5 ± 2.9 mV
V0.5inact (V0.5 for C-type inactivation) ([1]; 30 µM ICA, mean ± SEM): −72.5 ± 7.7 mV
z (equivalent charge) for activation ([1]; 30 µM ICA, mean ± SEM): 2.80 ± 0.22
z for inactivation ([1]; 30 µM ICA, mean ± SEM): 0.61 ± 0.05
shift in V0.5inact ([1]; 30 µM ICA, n = 4): 6.6 ± 1.6 mV
nH (Hill coefficient) for increase in Itest at 20 mV ([1]; ICA): 2.0
EC50 ([1]; read-out: EC50 for increase in Itest measured at 20 mV, ICA): 11.8 µM
V0.5act (half-point of channel activation) [2]: −18.7 ± 1.0 mV
V0.5inact (V0.5 for C-type inactivation) [2]: −98.8 ± 7.8 mV
z (equivalent charge) for activation [2]: 3.60 ± 0.15
z for inactivation [2]: 0.69 ± 0.04
limit of solubility [3]: 0.03 mM
V0.5act (half-point of channel activation) [4]: −29.6 ± 1.6 mV
V0.5inact (V0.5 for C-type inactivation) [4]: −33.7 ± 16.0 mV
z (equivalent charge) for activation [4]: 3.00 ± 0.25
z for inactivation [4]: 0.56 ± 0.03
V0.5act (half-point of channel activation) [5]: −36.7 ± 1.1 mV
V0.5inact (V0.5 for C-type inactivation) [5]: 49.9 ± 4.0 mV
z (equivalent charge) for activation [5]: 3.57 ± 0.39
z for inactivation [5]: 1.21 ± 0.03
V0.5act (half-point of channel activation) [6]: −37.1 ± 0.4 mV
V0.5inact (V0.5 for C-type inactivation) [6]: −22.4 ± 9.3 mV
z (equivalent charge) for activation [6]: 3.88 ± 0.48
z for inactivation [6]: 0.46 ± 0.01
V0.5act (half-point of channel activation) ([7]; mean ± SEM): −34.5 ± 1.5 mV
V0.5inact (V0.5 for C-type inactivation) ([7]; mean ± SEM): 28.5 ± 6.0 mV
z (equivalent charge) for activation ([7]; mean ± SEM): 4.06 ± 0.39
z for inactivation ([7]; mean ± SEM): 0.95 ± 0.13
positive shift in V0.5inact ([7]; n = 4): 70 ± 3 mV

O=C(O)c1ccccc1Nc1ccc(CCc2ccc(Cl)c(Cl)c2)cc1 [PD, 2-(4-[2-(3,4-dichloro-phenyl)-ethyl]-phenylamino)-benzoic acid]
increase in Itest measured at the end of 4-s pulses (WT hERG1 channels; 10 µM PD, WT hERG1): about twofold
V0.5act (half-point of channel activation) (WT hERG1 channels; 10 µM PD, WT hERG1, mean ± SEM): −29.2 ± 14 mV
V0.5inact (V0.5 for C-type inactivation) (WT hERG1 channels; 10 µM PD, WT hERG1, mean ± SEM): −34.7 ± 4.2 mV
z (equivalent charge) for activation (WT hERG1 channels; 10 µM PD, WT hERG1, mean ± SEM): 3.07 ± 0.34
z for inactivation (WT hERG1 channels; 10 µM PD, WT hERG1, mean ± SEM): 1.19 ± 0.09
V0.5act (half-point of channel activation) [8]: −32.6 ± 1.2 mV
V0.5inact (V0.5 for C-type inactivation) [8]: −43.6 ± 2.2 mV
z (equivalent charge) for activation [8]: 3.55 ± 0.25
z for inactivation [8]: 1.52 ± 0.05
V0.5act (half-point of channel activation) [9]: −30.3 ± 1.4 mV
V0.5inact (V0.5 for C-type inactivation) [9]: −47.7 ± 4.0 mV
z (equivalent charge) for activation [9]: 3.55 ± 0.15
z for inactivation [9]: 1.31 ± 0.08
increase in Itest measured at the end of 4-s pulses (WT4 hERG1 channels; 10 µM PD, WT4): about twofold
increase in Itail (WT4 hERG1 channels; 10 µM PD, WT4, Vret −140 mV after 1-s pulse to 40 mV): 68%
V0.5act (half-point of channel activation) (WT4 hERG1 channels; 10 µM PD, WT4, mean ± SEM): −26.7 ± 1.0 mV
V0.5inact (V0.5 for C-type inactivation) (WT4 hERG1 channels; 10 µM PD, WT4, mean ± SEM): −39.4 ± 4.6 mV
z (equivalent charge) for activation (WT4 hERG1 channels; 10 µM PD, WT4, mean ± SEM): 3.07 ± 0.30
z for inactivation (WT4 hERG1 channels; 10 µM PD, WT4, mean ± SEM): 1.26 ± 0.17
EC50 [10]: 4.8 µM
V0.5act (half-point of channel activation) ([10]; 10 µM PD, WT3/LE1, mean ± SEM): −27.1 ± 1.3 mV and −27.1 ± 1.29 mV
V0.5inact (V0.5 for C-type inactivation) ([10]; 10 µM PD, WT3/LE1, mean ± SEM): −33.5 ± 3.7 mV
z (equivalent charge) for activation ([10]; 10 µM PD, WT3/LE1, mean ± SEM): 3.44 ± 0.16
z for activation (Figure 6 legend) ([10]; 10 µM PD, WT3/LE1, mean ± SEM): 3.44 ± 0.16
z for inactivation ([10]; 10 µM PD, WT3/LE1, mean ± SEM): 1.44 ± 0.19
nH (Hill coefficient) for fold increase in Itail-max ([10]; PD, WT3/LE1): 1.4
V0.5act (half-point of channel activation) [11]: −31.3 ± 1.0 mV
V0.5inact (V0.5 for C-type inactivation) [11]: −45.5 ± 2.8 mV
z (equivalent charge) for activation [11]: 3.94 ± 0.12
z for inactivation [11]: 1.19 ± 0.08
V0.5act (half-point of channel activation) [12]: −32.7 ± 0.8 mV
V0.5inact (V0.5 for C-type inactivation) [12]: −43.3 ± 3.4 mV
z (equivalent charge) for activation [12]: 3.45 ± 0.19
z for inactivation [12]: 1.22 ± 0.07
EC50 [13]: 4.6 µM
V0.5act (half-point of channel activation) ([13]; 10 µM PD, LE1/WT3, mean ± SEM): −30.1 ± 1.6 mV
V0.5inact (V0.5 for C-type inactivation) ([13]; 10 µM PD, LE1/WT3, mean ± SEM): −44.6 ± 2.7 mV
z (equivalent charge) for activation ([13]; 10 µM PD, LE1/WT3, mean ± SEM): 4.20 ± 0.07
z for activation (Figure 6 legend) ([13]; 10 µM PD, LE1/WT3, mean ± SEM): 4.2 ± 0.07
z for inactivation ([13]; 10 µM PD, LE1/WT3, mean ± SEM): 1.24 ± 0.10
nH (Hill coefficient) for fold increase in Itail-max ([13]; PD, LE1/WT3): 1.1

Reference: publication PMC3971662 (The Journal of General Physiology, 2014)
